In ChEMBL document CHEMBL1156806, “Novel synthesis and structural characterization of a high-affinity paramagnetic kinase probe for the identification of non-ATP site binders by nuclear magnetic resonance” (J Med Chem, 2010):
The source made the active and inactive calls. The calls are words filed in the database; no cut-off is given here.

Legend:
[1] = Inhibition of PKA
[2] = target: Tyrosine-protein kinase ABL1 (Homo sapiens, UniProt P00519); test: Inhibition of Abl 1
Procedure, shortened: (§1)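 Commercial recombinant kinases with kinase-optimised fluorescent peptide substrate at 1.5 μM and ATP at each kinase's measured Km; enzyme below 50 nM final. 11-point titration in DMSO, […] to 5 nM final. Room temperature, 1-2 h, to 20-30% substrate phosphorylation. EDTA stop, then substrate/product electrophoretic separation. IC50 from a Hill-equation fit of percent inhibition.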

[3] = target: Platelet-derived growth factor receptor alpha (Homo sapiens, UniProt P16234); test: Inhibition of PDGFRalpha; procedure, shortened: as §1
[4] = target: Tyrosine-protein kinase Fyn (Homo sapiens, UniProt P06241); test: Inhibition of Fyn; procedure, shortened: as §1
[5] = target: Tyrosine-protein kinase HCK (Homo sapiens, UniProt P08631); test: Inhibition of Hck; procedure, shortened: as §1
[6] = target: Mitogen-activated protein kinase 14 (Homo sapiens, UniProt Q16539); test: Inhibition of p38alpha
[7] = target: T1, Mitogen-activated protein kinase kinase kinase kinase 2 (Homo sapiens, UniProt Q12851); test: Inhibition of GCK; procedure, shortened: as §1
T1 sequence (Q12851 whole entry): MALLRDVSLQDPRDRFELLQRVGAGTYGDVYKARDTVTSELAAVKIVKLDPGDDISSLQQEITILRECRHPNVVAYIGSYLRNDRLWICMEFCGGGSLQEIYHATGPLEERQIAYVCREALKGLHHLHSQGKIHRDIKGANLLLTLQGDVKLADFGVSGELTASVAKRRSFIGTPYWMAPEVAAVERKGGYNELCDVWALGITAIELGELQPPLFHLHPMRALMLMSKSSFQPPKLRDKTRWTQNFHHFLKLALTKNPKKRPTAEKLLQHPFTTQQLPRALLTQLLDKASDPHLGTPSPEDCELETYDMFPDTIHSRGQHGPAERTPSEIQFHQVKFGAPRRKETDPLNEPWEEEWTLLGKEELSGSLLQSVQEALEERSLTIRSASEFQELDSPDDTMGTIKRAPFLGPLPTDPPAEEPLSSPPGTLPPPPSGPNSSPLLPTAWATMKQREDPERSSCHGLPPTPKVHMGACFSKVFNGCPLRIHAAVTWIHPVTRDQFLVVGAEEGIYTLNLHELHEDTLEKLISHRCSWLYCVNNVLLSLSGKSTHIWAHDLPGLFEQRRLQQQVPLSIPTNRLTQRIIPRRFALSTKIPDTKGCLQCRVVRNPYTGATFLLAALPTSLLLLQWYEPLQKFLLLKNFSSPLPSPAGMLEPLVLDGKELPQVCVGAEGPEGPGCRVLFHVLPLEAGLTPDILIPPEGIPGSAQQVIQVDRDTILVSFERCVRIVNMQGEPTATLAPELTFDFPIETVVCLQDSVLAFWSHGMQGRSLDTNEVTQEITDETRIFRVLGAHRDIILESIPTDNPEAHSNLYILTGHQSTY

[8] = target: Ribosomal protein S6 kinase alpha-1 (Homo sapiens, UniProt Q15418); test: Inhibition of RSK1
[9] = target: MAP kinase-activated protein kinase 2 (Homo sapiens, UniProt P49137); test: Inhibition of MK2
[10] = target: Cyclin-dependent kinase 1/cyclin B (Homo sapiens, UniProt P06493); test: Inhibition of CDK1/Cyclin B; format: protein-complex assay
[11] = target: Mitogen-activated protein kinase 1 (Homo sapiens, UniProt P28482); test: Inhibition of ERK2
[12] = target: Tyrosine-protein kinase Lck (Homo sapiens) (UniProt P06239); test: Inhibition of AMP-PNP binding to ATP binding site of LCK by saturation transfer difference spectra
Procedure, shortened: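 Lck kinase domain in 25 mM HEPES (pH 7.5), 200 mM NaCl, 10 mM MgCl2, 1 mM DTT, 5% DMSO/95% D2O; 25 °C, 600 MHz. Ligand is in large excess over protein. Protein saturated at 0.78 ppm for 3 s with 60 G4 Gaussian cascade pulses of 50 ms, 1 ms apart. STD % is peak intensity in STD spectrum over 1D 1H reference.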

[13] = target: T2, Proto-oncogene tyrosine-protein kinase Src (Homo sapiens, UniProt P12931); test: Inhibition of AMP-PNP binding to ATP binding site of human SRC by saturation transfer difference spectra
[14] = target: Protein kinase C alpha type (Homo sapiens, UniProt P17252); test: Inhibition of PKCalpha; procedure, shortened: as §1
[15] = target: Cyclin-dependent kinase 2/cyclin A (Homo sapiens, UniProt P24941); test: Inhibition of CDK2/Cyclin A; format: protein-complex assay
[16] = target: Vascular endothelial growth factor receptor 2 (Homo sapiens, UniProt P35968); test: Inhibition of KDR; procedure, shortened: as §1
[17] = target: Tyrosine-protein kinase Lyn (Homo sapiens, UniProt P07948); test: Inhibition of Lyn A; procedure, shortened: as §1
[18] = target: Protein kinase C beta type (Homo sapiens, UniProt P05771); test: Inhibition of PKCbeta1
[19] = target: T2, Proto-oncogene tyrosine-protein kinase Src; test: Inhibition of src kinase; procedure, shortened: as §1
[20] = target: Casein kinase I isoform gamma-1 (Homo sapiens, UniProt Q9HCP0); test: Inhibition of CK1gamma1
Aurora kinase B = Aurora kinase B (Homo sapiens, UniProt Q96GD4); test: Inhibition of Aurora B; procedure, shortened: as §1
[21] = target: T2, Proto-oncogene tyrosine-protein kinase Src; test: Inhibition of src kinase by functional activity assay of the Src kinase domain
[22] = target: T2, Proto-oncogene tyrosine-protein kinase Src; test: Inhibition of staurosporine binding to ATP binding site of human SRC by saturation transfer difference spectra
Procedure, shortened: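 Human Src kinase domain (T250-L536, Sf21 insect-cell expressed, His6-tagged, Ni-NTA then gel filtration). NMR buffer 20 mM HEPES (pH 7.5), 200 mM NaCl, 5 mM MgCl2, 2 mM DTT, 2% DMSO/98% D2O; 25 °C, 600 MHz. Saturation at 0.78 ppm for 3 s (60 × 50 ms G4 pulses). STD % is STD over 1D reference intensity.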

[23] = target: Tyrosine-protein kinase Lck (Homo sapiens) (UniProt P06239); test: Binding affinity to LCK assessed as reduction of compound relaxation intensity ratio at 100 uM by NMR method
Procedure, shortened: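 Lck kinase domain in 25 mM HEPES (pH 7.5), 200 mM NaCl, 10 mM MgCl2, 1 mM DTT, 5% DMSO/95% D2O; 25 °C, 600 MHz cryoprobe. T1ρ spectra at 10 and 200 ms spin-lock, 128 scans each. Ratio is the 200 ms over 10 ms resonance intensity, compared between spin-labelled probe and its reduced form.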

T2 sequence (P12931 2-536 limits assumed): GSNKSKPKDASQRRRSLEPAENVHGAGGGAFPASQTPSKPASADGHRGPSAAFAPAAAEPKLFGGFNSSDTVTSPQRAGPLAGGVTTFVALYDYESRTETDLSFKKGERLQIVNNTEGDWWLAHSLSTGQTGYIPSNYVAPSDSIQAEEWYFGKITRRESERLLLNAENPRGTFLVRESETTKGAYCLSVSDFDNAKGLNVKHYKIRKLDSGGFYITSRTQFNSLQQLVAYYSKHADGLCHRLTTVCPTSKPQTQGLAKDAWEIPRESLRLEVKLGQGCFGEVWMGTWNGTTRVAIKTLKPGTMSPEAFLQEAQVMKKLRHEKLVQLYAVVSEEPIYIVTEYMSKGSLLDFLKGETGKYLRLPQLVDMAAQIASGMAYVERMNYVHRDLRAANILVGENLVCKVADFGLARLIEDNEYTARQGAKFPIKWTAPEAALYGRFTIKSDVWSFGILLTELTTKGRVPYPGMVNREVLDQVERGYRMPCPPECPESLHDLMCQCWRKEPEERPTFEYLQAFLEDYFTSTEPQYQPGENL
Tyrosine-protein kinase Lck (Homo sapiens), sequence (P06239 2-509 limits assumed): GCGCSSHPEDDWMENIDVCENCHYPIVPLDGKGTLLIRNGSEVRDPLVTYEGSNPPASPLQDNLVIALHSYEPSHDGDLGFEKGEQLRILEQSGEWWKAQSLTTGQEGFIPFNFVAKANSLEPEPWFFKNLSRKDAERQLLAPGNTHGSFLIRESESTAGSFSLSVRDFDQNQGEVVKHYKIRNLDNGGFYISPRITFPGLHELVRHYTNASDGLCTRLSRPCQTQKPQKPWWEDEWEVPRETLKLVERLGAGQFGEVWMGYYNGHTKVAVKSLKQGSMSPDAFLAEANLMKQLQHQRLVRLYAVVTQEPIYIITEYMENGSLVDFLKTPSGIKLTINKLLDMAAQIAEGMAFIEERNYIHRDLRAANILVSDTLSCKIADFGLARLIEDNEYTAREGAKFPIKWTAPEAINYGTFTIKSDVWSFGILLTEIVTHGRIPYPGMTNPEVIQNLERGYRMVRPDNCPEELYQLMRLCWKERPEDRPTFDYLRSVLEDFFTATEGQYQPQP
Protein kinase C beta type, sequence (P05771 whole entry): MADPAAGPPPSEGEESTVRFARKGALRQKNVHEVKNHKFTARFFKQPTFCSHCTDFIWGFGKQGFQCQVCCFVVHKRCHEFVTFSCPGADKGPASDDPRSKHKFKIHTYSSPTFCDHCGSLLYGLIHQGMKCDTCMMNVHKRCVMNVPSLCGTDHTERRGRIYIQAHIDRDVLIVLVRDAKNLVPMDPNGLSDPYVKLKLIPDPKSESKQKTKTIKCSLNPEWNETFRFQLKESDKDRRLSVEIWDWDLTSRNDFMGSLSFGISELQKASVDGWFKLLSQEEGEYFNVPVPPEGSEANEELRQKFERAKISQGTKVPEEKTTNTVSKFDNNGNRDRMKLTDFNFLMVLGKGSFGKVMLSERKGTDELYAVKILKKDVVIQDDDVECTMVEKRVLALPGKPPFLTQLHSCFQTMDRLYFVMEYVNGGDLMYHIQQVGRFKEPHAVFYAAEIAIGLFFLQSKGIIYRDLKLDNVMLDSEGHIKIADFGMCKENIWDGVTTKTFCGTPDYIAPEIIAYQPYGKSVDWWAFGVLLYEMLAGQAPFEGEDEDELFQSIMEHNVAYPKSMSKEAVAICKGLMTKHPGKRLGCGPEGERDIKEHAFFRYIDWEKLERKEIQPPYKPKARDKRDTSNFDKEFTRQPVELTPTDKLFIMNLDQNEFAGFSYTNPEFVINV
Aurora kinase B, sequence (Q96GD4 whole entry, the tested form may be a part): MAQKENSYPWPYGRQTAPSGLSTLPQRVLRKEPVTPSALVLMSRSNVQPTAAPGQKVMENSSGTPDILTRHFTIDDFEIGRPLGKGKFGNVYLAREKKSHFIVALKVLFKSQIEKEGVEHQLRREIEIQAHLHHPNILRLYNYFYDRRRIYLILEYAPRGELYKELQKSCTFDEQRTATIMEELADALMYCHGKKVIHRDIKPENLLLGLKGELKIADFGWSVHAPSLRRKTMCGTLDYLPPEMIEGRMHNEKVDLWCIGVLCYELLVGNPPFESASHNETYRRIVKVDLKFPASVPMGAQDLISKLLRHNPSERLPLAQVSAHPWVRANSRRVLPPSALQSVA
Tyrosine-protein kinase ABL1, sequence (P00519 whole entry): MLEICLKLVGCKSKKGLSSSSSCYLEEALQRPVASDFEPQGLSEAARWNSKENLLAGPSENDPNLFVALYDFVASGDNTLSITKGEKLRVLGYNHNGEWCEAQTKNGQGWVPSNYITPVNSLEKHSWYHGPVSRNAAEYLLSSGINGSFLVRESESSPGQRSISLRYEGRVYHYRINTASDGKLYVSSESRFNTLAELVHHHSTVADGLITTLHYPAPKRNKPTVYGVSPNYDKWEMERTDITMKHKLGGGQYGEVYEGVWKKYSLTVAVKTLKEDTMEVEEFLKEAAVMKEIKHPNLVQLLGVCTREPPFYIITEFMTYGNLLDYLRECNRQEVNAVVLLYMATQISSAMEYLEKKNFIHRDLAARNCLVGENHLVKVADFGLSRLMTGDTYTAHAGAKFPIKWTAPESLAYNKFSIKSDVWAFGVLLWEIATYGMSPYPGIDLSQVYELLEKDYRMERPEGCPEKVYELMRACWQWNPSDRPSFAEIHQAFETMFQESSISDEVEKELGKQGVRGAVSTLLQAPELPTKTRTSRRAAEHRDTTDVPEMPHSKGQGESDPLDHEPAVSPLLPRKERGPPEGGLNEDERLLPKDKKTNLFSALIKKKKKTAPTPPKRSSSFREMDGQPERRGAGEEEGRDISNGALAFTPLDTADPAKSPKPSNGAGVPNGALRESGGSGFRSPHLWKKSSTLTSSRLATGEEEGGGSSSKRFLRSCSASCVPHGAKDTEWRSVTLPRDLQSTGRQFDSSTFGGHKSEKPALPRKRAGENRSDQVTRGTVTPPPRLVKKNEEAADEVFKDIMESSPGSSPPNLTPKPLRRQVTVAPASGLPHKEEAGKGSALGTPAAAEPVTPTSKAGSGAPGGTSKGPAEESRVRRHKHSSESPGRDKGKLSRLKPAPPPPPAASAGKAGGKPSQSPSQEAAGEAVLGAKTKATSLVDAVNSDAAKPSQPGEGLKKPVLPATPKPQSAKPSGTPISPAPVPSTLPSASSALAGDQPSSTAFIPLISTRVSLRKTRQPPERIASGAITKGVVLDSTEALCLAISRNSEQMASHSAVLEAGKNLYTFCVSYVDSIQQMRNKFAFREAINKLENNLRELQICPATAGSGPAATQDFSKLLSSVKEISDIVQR
Ribosomal protein S6 kinase alpha-1, sequence (Q15418 whole entry): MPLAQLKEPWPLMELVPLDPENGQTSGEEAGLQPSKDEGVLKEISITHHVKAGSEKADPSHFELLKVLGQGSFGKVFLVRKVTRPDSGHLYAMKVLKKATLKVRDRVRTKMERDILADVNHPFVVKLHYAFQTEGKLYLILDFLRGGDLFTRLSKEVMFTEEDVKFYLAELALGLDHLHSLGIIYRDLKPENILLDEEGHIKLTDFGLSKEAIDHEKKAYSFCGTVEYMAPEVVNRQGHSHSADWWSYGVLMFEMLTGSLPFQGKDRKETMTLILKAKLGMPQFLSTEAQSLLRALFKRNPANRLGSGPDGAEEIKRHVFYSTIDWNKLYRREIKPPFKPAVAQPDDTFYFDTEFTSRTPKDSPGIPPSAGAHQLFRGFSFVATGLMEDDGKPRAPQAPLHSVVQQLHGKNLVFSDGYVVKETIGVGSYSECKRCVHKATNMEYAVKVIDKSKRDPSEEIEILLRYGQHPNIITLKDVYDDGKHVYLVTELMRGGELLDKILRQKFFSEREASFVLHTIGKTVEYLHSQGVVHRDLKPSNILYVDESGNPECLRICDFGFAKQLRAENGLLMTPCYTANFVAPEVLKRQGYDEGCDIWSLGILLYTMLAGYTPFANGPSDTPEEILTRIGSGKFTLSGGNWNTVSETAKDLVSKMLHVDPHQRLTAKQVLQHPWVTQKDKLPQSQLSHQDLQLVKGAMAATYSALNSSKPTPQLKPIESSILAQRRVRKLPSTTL
Casein kinase I isoform gamma-1, sequence (Q9HCP0 whole entry, canonical isoform): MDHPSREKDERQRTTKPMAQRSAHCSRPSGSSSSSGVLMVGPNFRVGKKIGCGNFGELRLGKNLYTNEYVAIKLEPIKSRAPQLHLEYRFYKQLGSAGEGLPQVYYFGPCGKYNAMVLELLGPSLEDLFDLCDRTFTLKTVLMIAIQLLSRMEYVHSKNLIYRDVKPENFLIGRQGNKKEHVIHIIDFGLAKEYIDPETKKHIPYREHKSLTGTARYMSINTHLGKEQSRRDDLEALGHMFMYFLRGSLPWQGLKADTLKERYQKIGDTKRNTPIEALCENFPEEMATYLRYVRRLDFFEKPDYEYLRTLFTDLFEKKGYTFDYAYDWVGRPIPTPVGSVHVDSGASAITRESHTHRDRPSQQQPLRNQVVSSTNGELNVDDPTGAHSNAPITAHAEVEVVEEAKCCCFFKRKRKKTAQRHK

Q: Which IC50 [1] does the source give for CC1(C)CC(NC(=O)c2cccc(-c3cc4nccc(Nc5cccc(O)c5)n4n3)c2)CC(C)(C)N1[O] here?
A: > 50 µM

Q: What about the IC50 [2] of the same molecule?
A: 5 nM

Q: What about the IC50 [3] of the same molecule?
A: 38 nM

Q: And the IC50 [4]?
A: 5 nM

Q: And the IC50 [5]?
A: 16 nM

Q: And the IC50 [6]?
A: > 50 µM

Q: And the IC50 [7]?
A: 24 nM

Q: What about the IC50 [8] of the same molecule?
A: > 50 µM

Q: And the IC50 [9]?
A: > 50 µM

Q: And the IC50 [10]?
A: > 50 µM

Q: What about the IC50 [11] of the same molecule?
A: > 50 µM

Q: What about the Activity [12] of the same molecule?
A: Active

Q: And the Activity [13]?
A: Active

Q: What about the IC50 [14] of the same molecule?
A: 1300 nM

Q: And the IC50 [15]?
A: > 50 µM

Q: What about the IC50 [16] of the same molecule?
A: 3.3 nM

Q: What about the IC50 [17] of the same molecule?
A: 7 nM

Q: And the IC50 [18]?
A: > 60 µM

Q: And the IC50 [19]?
A: 5 nM

Q: And the IC50 [20]?
A: > 50 µM

Q: What about the IC50 (Aurora kinase B) of the same molecule?
A: 2900 nM

Q: With O=C(Cc1ccc(-c2ccc(OCCN3CCOCC3)cc2)cn1)NCc1ccccc1 [TIRBANIBULIN] as the molecule, how does the IC50 [21] read?
A: 40 µM

Q: And the Activity [12]?
A: Active

Q: And the Activity [13]?
A: inactive

Q: And the Activity [22]?
A: inactive

Q: What about the Activity [23] of the same molecule?
A: Active

Q: And the IC50 [19]?
A: > 20000 nM

Q: What does the source list for O=C(O)c1ccccc1Nc1ccccc1?
A: Activity [12]: Active; Activity [22]: inactive; Activity [23]: Active
